Data set [1] deals with Ephrin type-A receptor 2 (Homo sapiens, UniProt P29317). Put plainly: Inhibition of EPHA2 (unknown origin) using FAM-labeled peptide as substrate preincubated for 5 to 10 mins followed by substrate/ATP addition measured after 30 to 60 mins by mobility shift assay. Put shortly: (§1)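 Caliper mobility-shift assay with FAM-labeled peptide substrate. Buffer: 50 mM HEPES pH 7.5, 0.0015% Brij-35, 10 mM MgCl2, 2 mM DTT, with kinase-specific enzyme levels. […] Incubation was 30-60 min at 28°C, stopped with EDTA buffer. Read-out was % conversion.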

Data set [2] in a line: Intrinsic clearance in human liver microsomes assessed per mg protein at 1 uM preincubated for 5 mins followed by NADPH addition measured after 5 to 30 mins by LC-MS/MS analysis. Conditions: read-out: CLH. The format is ADME, microsome. Put shortly: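 Microsomes (0.5 mg/ml) with 1 µM compound were preincubated 5 min at 37°C in 100 mM phosphate buffer pH 7.4, then started with 1 mM NADPH. Samples were taken at 0, 5, 10 and 30 min, quenched with acetonitrile/tinidazole and run by LC-MS/MS. CLint = k / microsomal protein concentration. Midazolam was the positive control.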
For orientation: Liver microsomes are a subcellular fraction often used to study metabolism.

The subject of data set [3] is Mus musculus. The data set is described as follows: Toxicity in BALB/c athymic nude mouse xenografted with human SNU5 cells assessed as apparent toxicity parameters at 0.3 to 3 mg/kg, po administered once daily for 2 weeks. The format is organism-based. Conditions: in vivo, 336 h. Put shortly:
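Female/male BALB/c nude mice (5-6 weeks, SPF). NCI-H1993 cells (7×10^6 in 140 µL) or SNU-5 cells (6×10^6 in 200 µL) injected s.c. into the right flank. Dosing started at mean tumour volume 150-250 mm³ (NCI-H1993) or 100-200 mm³ (SNU-5). Randomized, n = 7 (NCI-H1993) or 6 (SNU-5) per group. Oral dosing once daily; vehicle controls. Body weight and signs of toxicity monitored during treatment.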
(In general: A xenograft is tissue or cells of one species grown in another, often human tumour cells in immunodeficient mice.)

In data set [4] the target is CYP2D6 (Homo sapiens, UniProt P10635). The data set is described as follows: Reversible inhibition of CYP2D6 in human liver microsomes at 10 uM after 20 mins in presence of NADPH by LC-MS/MS analysis. The data set is classed as ADME. As to conditions: liver microsomes.
Chain of CYP2D6 (P10635 whole entry): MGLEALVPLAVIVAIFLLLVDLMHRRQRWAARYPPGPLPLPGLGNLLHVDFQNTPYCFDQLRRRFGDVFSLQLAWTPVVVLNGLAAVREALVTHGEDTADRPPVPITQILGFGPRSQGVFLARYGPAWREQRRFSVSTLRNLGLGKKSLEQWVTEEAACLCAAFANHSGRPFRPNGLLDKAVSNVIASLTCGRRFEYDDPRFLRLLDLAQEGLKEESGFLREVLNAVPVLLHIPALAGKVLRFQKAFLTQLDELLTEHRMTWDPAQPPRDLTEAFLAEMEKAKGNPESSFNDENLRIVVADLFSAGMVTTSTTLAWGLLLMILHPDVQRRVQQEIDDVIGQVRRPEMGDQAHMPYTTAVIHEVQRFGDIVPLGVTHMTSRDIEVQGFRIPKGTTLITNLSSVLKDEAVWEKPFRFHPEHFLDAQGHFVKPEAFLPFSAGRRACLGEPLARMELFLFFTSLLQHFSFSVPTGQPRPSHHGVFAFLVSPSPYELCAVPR
For data set [5], the target named is Fibroblast growth factor receptor 1 (Homo sapiens, UniProt P11362). Put plainly: Inhibition of FGFR1 (unknown origin) using FAM-labeled peptide as substrate preincubated for 5 to 10 mins followed by substrate/ATP addition measured after 30 to 60 mins by mobility shift assay. In outline:
as §1

In data set [6] the test system is NCI-H1993. The data set is described as follows: Antitumor activity against human NCI-H1993 cells xenografted in BALB/c athymic nude mouse assessed as tumor growth inhibition at 10 mg/kg, po administered once daily for 3 weeks. The data set is classed as functional. As to conditions: 504 h, read-out: TGI. In outline: (§2)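 BALB/c nude mice, 5-6 weeks old, kept under SPF conditions, received 7×10^6 NCI-H1993 cells s.c. in the right flank. At 150-250 mm³ they were sorted and randomized, n=7 per group, with vehicle controls. Dosing was oral, once daily for 3 weeks. […] Mean±SEM, Student's t-test.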

Data set [7] relates to NCI-H1993. Put plainly: Growth inhibition of human NCI-H1993 cells after 72 hrs by CCK-8 assay. The data set is classed as functional, cell-based. Conditions: nci-h1993.
Data set [8] has as its target Proto-oncogene tyrosine-protein kinase Src (Homo sapiens, UniProt P12931). The data set is described as follows: Inhibition of c-Src (unknown origin) using FAM-labeled peptide as substrate preincubated for 5 to 10 mins followed by substrate/ATP addition measured after 30 to 60 mins by mobility shift assay. In outline: as §1
The target in data set [9] is Hepatocyte growth factor receptor (Homo sapiens, UniProt P08581). The data set is described as follows: Inhibition of c-MET (unknown origin) using TK substrate-biotin peptide as substrate preincubated for 5 to 10 mins followed by ATP addition measured after 30 mins by HTRF assay. In general terms: TR-FRET usually uses a lanthanide donor and a delayed reading to cut background.

The target in data set [10] is T1, CYP2C9 (Homo sapiens, UniProt P11712). The data set is described as follows: Reversible inhibition of CYP2C9 in human liver microsomes at 10 uM after 20 mins by in presence of NADPH LC-MS/MS analysis. The format is ADME. As to conditions: liver microsomes.
T1 sequence (P11712 whole entry): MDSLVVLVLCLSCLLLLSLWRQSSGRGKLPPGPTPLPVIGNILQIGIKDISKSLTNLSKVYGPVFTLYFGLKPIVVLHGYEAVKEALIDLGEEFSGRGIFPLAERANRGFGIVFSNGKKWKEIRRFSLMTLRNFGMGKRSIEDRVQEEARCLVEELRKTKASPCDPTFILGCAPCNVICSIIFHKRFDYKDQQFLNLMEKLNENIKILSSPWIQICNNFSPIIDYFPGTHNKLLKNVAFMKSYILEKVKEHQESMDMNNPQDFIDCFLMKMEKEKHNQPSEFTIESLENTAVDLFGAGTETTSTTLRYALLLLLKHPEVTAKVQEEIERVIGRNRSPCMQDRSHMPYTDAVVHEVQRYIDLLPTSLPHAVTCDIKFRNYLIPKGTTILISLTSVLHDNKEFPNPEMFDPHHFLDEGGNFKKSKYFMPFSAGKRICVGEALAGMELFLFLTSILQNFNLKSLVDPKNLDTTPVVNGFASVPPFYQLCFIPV
The test system of data set [11] is Rattus norvegicus. Put plainly: Oral bioavailability in Sprague-Dawley rat plasma at 6 mg/kg by UPLC-MS/MS analysis. The format is ADME, organism-based. Conditions: in vivo. Put shortly:
(§3)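 Male Sprague-Dawley rats (180-220 g) were fasted overnight with free access to water. Dosing was intravenous (n=2) or oral at 6 mg/kg (n=3). Heparinized blood was drawn from 0 to 1440 min. Plasma was frozen at -20°C, then precipitated with acetonitrile containing internal standard, centrifuged and analysed by UPLC-MS/MS.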

For data set [12], the target named is T1, CYP2C9. The data set is described as follows: Time dependent irreversible inhibition of CYP2C9 in human liver microsomes at 10 uM preincubated with compound followed by NADPH addition by LC-MS/MS analysis. The format is ADME. Conditions: liver microsomes. Put shortly: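 HLM (0.2 mg/ml) with 10 µM compound were preincubated 0, 5, 10 or 20 min at 37°C with 1 mM NADPH or PBS. Substrate cocktail (halved concentrations) plus NADPH was then added for 10 min. Metabolites were measured by LC-MS/MS. Kobs is the slope of relative activity versus preincubation time.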

Data set [13] addresses Receptor tyrosine-protein kinase erbB-4 (Homo sapiens, UniProt Q15303). The data set is described as follows: Inhibition of ERBB4 (unknown origin) using FAM-labeled peptide as substrate preincubated for 5 to 10 mins followed by substrate/ATP addition measured after 30 to 60 mins by mobility shift assay. In outline: as §1
Data set [14] concerns the target Platelet-derived growth factor receptor alpha (Homo sapiens, UniProt P16234). The data set is described as follows: Inhibition of PDGFRalpha (unknown origin) using FAM-labeled peptide as substrate preincubated for 5 to 10 mins followed by substrate/ATP addition measured after 30 to 60 mins by mobility shift assay. In outline:
as §1

For data set [15], the system named is SNU-5. The data set is described as follows: Growth inhibition of human SNU5 cells after 72 hrs by CCK-8 assay. As to conditions: snu-5. The data set is classed as functional, cell-based.
Data set [16] addresses Macrophage-stimulating protein receptor (Homo sapiens, UniProt Q04912). Put plainly: Inhibition of RON (unknown origin) using FAM-labeled peptide as substrate preincubated for 5 to 10 mins followed by substrate/ATP addition measured after 30 to 60 mins by mobility shift assay. In outline: as §1
Data set [17] deals with CYP3A4 (Homo sapiens, UniProt P08684). The data set is described as follows: Reversible inhibition of CYP3A4 in human liver microsomes at 10 uM after 20 mins in presence of NADPH by LC-MS/MS analysis. The data set is classed as ADME. Conditions: liver microsomes.
Chain of CYP3A4 (P08684 whole entry): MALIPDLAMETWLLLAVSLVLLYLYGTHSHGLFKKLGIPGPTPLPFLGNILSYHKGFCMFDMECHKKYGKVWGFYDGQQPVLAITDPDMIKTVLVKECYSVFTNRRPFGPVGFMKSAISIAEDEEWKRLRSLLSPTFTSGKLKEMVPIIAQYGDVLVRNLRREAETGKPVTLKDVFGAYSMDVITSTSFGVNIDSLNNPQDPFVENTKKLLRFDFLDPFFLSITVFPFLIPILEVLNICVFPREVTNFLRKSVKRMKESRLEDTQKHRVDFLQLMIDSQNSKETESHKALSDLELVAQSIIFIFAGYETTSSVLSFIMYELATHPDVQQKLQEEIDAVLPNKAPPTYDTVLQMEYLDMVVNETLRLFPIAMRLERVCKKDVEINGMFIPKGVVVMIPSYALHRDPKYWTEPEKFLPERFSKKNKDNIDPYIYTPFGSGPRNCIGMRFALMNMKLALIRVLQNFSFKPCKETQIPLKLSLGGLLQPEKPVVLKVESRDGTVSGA
Data set [18] addresses Epidermal growth factor receptor (Homo sapiens, UniProt P00533, T790M). Put plainly: Inhibition of EGFR T790M mutant (unknown origin) using FAM-labeled peptide as substrate preincubated for 5 to 10 mins followed by substrate/ATP addition measured after 30 to 60 mins by mobility shift assay. Put shortly:
as §1

For data set [19], the target named is Insulin-like growth factor 1 receptor (Homo sapiens, UniProt P08069). The data set is described as follows: Inhibition of IGF1R (unknown origin) using FAM-labeled peptide as substrate preincubated for 5 to 10 mins followed by substrate/ATP addition measured after 30 to 60 mins by mobility shift assay. Put shortly:
as §1

Data set [20] addresses CYP2C19 (Homo sapiens, UniProt P33261). The data set is described as follows: Reversible inhibition of CYP2C19 in human liver microsomes at 10 uM after 20 mins in presence of NADPH by LC-MS/MS analysis. The data set is classed as ADME. As to conditions: liver microsomes.
In data set [21] the test system is NCI-H1993. Put plainly: Antitumor activity against human NCI-H1993 cells xenografted in BALB/c athymic nude mouse assessed as tumor growth inhibition at 0.1 mg/kg, po administered once daily for 3 weeks. The format is functional. As to conditions: 504 h, read-out: TGI. In outline:
as §2

Data set [22] can be described thus: Half life in Sprague-Dawley rat plasma at 1 mg/kg, iv by UPLC-MS/MS analysis. The format is ADME, organism-based. In outline:
as §3

The values that follow come from ChEMBL document CHEMBL4020721 (Eur J Med Chem, 2017).

Chain of Macrophage-stimulating protein receptor (Q04912 25-304 limits assumed): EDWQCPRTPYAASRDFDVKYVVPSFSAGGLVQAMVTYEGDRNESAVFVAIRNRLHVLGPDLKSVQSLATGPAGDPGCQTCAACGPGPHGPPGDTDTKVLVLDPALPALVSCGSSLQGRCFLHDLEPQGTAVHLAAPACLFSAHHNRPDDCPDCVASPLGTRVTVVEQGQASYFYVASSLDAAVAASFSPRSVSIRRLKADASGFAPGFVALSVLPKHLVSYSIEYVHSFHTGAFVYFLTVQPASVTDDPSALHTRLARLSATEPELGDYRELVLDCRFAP
Chain of Macrophage-stimulating protein receptor (Q04912 310-1400 limits assumed): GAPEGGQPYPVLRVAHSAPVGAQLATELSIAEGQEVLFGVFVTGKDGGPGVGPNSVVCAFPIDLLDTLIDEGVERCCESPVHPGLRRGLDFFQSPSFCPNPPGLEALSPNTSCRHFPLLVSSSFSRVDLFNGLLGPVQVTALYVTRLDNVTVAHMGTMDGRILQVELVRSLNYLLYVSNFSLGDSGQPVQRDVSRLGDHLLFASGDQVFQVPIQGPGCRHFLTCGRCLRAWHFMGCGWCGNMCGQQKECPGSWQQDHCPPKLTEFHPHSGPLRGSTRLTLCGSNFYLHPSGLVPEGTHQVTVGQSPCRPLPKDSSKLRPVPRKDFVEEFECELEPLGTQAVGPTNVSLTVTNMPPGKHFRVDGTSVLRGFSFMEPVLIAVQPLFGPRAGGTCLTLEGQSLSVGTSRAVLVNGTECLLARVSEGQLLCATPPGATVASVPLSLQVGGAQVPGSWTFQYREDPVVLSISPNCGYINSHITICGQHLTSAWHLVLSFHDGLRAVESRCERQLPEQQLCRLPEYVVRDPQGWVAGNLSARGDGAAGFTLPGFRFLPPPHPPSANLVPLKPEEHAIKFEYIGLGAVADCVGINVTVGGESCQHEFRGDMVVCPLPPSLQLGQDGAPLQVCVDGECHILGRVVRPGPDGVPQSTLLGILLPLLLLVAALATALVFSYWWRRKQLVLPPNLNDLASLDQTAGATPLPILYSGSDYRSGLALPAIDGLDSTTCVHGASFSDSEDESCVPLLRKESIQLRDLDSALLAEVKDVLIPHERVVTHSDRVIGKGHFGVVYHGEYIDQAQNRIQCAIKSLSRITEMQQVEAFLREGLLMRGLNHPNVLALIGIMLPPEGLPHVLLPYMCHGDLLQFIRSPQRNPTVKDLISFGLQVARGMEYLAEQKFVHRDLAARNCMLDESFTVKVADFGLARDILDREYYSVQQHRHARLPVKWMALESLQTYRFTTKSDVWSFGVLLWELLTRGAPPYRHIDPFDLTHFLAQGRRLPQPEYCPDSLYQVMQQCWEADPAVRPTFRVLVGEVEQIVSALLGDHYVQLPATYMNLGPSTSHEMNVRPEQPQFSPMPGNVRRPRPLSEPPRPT
Chain of Proto-oncogene tyrosine-protein kinase Src (P12931 2-536 limits assumed): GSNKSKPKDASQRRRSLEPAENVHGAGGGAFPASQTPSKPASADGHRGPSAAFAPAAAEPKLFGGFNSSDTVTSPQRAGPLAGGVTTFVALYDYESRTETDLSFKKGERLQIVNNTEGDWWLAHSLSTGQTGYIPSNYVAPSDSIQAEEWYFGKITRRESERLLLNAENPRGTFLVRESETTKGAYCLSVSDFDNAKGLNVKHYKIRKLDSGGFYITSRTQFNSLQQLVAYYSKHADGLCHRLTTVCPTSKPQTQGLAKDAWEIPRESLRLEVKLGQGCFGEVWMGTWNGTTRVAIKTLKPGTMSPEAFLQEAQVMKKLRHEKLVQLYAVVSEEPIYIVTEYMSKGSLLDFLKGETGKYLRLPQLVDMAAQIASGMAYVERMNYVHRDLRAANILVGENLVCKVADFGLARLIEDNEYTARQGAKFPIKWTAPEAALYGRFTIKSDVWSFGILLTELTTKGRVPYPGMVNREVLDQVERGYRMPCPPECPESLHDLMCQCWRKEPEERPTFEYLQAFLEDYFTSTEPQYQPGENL
Chain of CYP2C19 (P33261 whole entry): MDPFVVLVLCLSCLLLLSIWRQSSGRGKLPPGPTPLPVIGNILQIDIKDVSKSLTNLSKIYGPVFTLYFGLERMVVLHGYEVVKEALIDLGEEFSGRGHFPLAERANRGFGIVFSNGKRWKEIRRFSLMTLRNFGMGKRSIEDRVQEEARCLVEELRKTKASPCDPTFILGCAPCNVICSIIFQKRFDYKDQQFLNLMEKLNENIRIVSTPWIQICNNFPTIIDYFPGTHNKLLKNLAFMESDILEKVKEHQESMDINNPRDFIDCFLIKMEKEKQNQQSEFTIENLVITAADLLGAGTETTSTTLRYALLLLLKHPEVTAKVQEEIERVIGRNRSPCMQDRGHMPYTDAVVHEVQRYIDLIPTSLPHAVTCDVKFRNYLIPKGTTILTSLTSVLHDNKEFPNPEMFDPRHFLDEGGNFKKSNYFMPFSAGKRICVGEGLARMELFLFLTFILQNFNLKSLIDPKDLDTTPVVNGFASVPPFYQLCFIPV
Chain of Platelet-derived growth factor receptor alpha (P16234 whole entry): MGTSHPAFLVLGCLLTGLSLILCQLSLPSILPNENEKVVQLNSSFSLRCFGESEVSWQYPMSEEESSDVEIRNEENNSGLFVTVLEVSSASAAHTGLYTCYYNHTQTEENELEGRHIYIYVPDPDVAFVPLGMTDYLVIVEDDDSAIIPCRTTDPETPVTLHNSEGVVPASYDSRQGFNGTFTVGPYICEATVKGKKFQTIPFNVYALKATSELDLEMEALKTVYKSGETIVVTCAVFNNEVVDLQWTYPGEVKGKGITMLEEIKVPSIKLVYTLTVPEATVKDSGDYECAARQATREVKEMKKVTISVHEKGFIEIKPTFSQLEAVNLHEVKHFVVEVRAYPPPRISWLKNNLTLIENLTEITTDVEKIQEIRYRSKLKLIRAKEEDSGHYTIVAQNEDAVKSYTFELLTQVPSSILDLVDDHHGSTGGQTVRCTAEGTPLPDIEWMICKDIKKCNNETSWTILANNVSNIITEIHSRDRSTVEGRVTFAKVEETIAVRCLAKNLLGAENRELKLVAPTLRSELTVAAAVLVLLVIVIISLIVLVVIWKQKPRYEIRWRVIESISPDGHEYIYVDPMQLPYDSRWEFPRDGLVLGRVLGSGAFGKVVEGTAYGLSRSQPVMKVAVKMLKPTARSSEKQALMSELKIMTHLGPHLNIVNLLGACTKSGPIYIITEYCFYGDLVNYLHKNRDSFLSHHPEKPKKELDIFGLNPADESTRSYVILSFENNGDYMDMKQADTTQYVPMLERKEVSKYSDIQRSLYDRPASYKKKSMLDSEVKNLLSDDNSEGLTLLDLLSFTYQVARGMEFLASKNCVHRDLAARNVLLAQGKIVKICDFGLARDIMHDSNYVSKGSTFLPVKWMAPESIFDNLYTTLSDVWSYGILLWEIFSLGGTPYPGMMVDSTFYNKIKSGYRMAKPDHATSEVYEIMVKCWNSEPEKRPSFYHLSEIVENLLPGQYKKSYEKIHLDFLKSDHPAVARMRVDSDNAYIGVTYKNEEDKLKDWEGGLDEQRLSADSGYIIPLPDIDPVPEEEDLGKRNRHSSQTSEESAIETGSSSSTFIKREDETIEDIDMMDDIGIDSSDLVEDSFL

In the case of `CC(c1cc2cc(-c3cnn(C)c3)cnc2cc1F)n1nnc2ncc(-c3cnn(CCO)c3)nc21` (stereo in doubt; 14), the IC50 was over 30 µM in data set [1]; over 30 µM in [5]; 0.0011 µM in data set [7]; 17.1 µM in [8]; 0.0006 µM in data set [9]; over 30 µM in data set [13]. Moreover, the IC50 in [14] was 2.36 µM; in [15], 0.002 µM; in data set [16], 0.731 µM; in data set [18], over 30 µM; in data set [19], over 30 µM. Moreover, in data set [2], the microsomal CLint at 1 µM came out at 5 µL/min/mg. Also, the Activity result in [3] is “Non-Toxic”. For the same molecule, the inhibition at 20 min, 10 µM in [4], in data set [10], in data set [17] and in data set [20] was under 50% in each case. Besides, the inhibition in vivo at 10 mg/kg in data set [6] amounted to 90.8%. In data set [11], this molecule displayed an F of 12.1%. Further, in data set [12], the inhibition at 10 µM was under 50%. Moreover, in data set [21], the inhibition in vivo at 0.1 mg/kg came out at 55.5%. For the same molecule, in data set [22], the half-life was 3.7 h.

A word on the IC50: it is the midpoint of a concentration-inhibition curve. A word on the inhibition: it is the change of the read-out against control, counted positive when it falls. One may read the half-life as the time in which the quantity being followed falls by half. A lower half-life goes with fast loss.
